In ChEMBL document CHEMBL4765236, “Insights into the Antimicrobial Activity and Cytotoxicity of Engineered α-Helical Peptide Amphiphiles” (J Med Chem, 2016):
Active and inactive are the calls of the source. The rule behind the calls is not given here.

Tests used:
Escherichia coli [1] = experiment: Antibacterial activity against Escherichia coli O157:H7 CICC 21530 assessed as bacterial growth inhibition incubated for 18 to 24 hrs by microtiter broth dilution method; type: functional; conditions: time 18-24 hrs
Procedure, shortened: (§1)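 Log-phase bacteria grown at 37 °C in MHB, diluted to 10^5 CFU/mL, mixed 1:1 with serial peptide dilutions (peptide diluted in 0.01% acetic acid, 0.2% BSA); 37 °C for 18-24 h. MIC read by OD492 as lowest concentration giving no growth; mean of 3-5 independent experiments.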

Salmonella paratyphi = experiment: Antibacterial activity against Salmonella paratyphi C CICC 21512 assessed as bacterial growth inhibition incubated for 18 to 24 hrs by microtiter broth dilution method; type: functional; conditions: Salmonella enterica, time 18-24 hrs; procedure, shortened: as §1
Shigella flexneri = experiment: Antibacterial activity against Shigella flexneri CMCC 51571 assessed as bacterial growth inhibition incubated for 18 to 24 hrs by microtiter broth dilution method; type: functional; conditions: time 18-24 hrs
Procedure, shortened: (§2)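 Log-phase cells (grown overnight at 37 °C, subcultured in MHB) diluted to 10^5 CFU/mL in MHB and mixed 1:1 with serial peptide dilutions prepared in 0.01% acetic acid/0.2% BSA. Incubated 37 °C for 18-24 h. MIC is the lowest concentration giving no growth by OD492. Reported as the average of 3-5 independent experiments.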

Salmonella enterica = experiment: Antibacterial activity against Salmonella choleraesuis ATCC 13312 assessed as bacterial growth inhibition incubated for 18 to 24 hrs by broth dilution method; type: functional; conditions: time 18-24 hrs; procedure, shortened: as §1
Salmonella typhimurium = experiment: Antibacterial activity against Salmonella typhimurium CMCC 51005 assessed as bacterial growth inhibition incubated for 18 to 24 hrs by microtiter broth dilution method; type: functional, Salmonella enterica subsp. enterica serovar Typhimurium; conditions: Salmonella enterica, time 18-24 hrs; procedure, shortened: as §2
Salmonella enteritidis = experiment: Antibacterial activity against Salmonella enteritidis CICC 21527 assessed as bacterial growth inhibition incubated for 18 to 24 hrs by microtiter broth dilution method; type: functional, Salmonella enterica subsp. enterica serovar Enteritidis; conditions: Salmonella enterica, time 18-24 hrs; procedure, shortened: as §2
Staphylococcus aureus [2] = experiment: Antibacterial activity against Staphylococcus aureus ATCC 29213 assessed as bacterial growth inhibition incubated for 18 to 24 hrs by microtiter broth dilution method; type: functional; conditions: time 18-24 hrs; procedure, shortened: as §2
Staphylococcus aureus [3] = experiment: Antibacterial activity against Staphylococcus aureus GIM 1.160 assessed as bacterial growth inhibition incubated for 18 to 24 hrs by microtiter broth dilution method; type: functional; conditions: time 18-24 hrs; procedure, shortened: as §2
Listeria monocytogenes = experiment: Antibacterial activity against Listeria monocytogenes CICC 21662 assessed as bacterial growth inhibition incubated for 18 to 24 hrs by microtiter broth dilution method; type: functional; conditions: time 18-24 hrs; procedure, shortened: as §2
Bacillus pumilus = experiment: Antibacterial activity against Bacillus pumilus CMCC 63202 assessed as bacterial growth inhibition incubated for 18 to 24 hrs by microtiter broth dilution method; type: functional; conditions: time 18-24 hrs; procedure, shortened: as §2
Pseudomonas fluorescens = experiment: Antibacterial activity against Pseudomonas fluorescens CICC 21620 assessed as bacterial growth inhibition incubated for 18 to 24 hrs by microtiter broth dilution method; type: functional; conditions: time 18-24 hrs; procedure, shortened: as §2
Candida albicans = experiment: Antifungal activity against Candida albicans ATCC 10231 assessed as fungal growth inhibition incubated for 18 to 24 hrs by microtiter broth dilution method; type: functional; conditions: time 18-24 hrs; procedure, shortened: as §2
Erythrocyte = experiment: Hemolytic activity against human red blood cells assessed as concentration required to cause 10% hemoglobin release measured after 1 hr by microplate reader analysis; type: ADME, cell-based
Procedure, shortened: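 Fresh heparinized human RBCs washed three times in 10 mM PBS pH 7.4 and resuspended to about 1% (v/v) (5.4 × 10^8 cells/mL). Mixed 1:1 with peptide in PBS for 1 h at 37 °C, then centrifuged. Supernatant hemoglobin read at A540. PBS set as 0% and 0.1% Triton X-100 as 100% hemolysis. MHC is the concentration causing 10% hemolysis.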

[4] = Therapeutic index, ratio of MHC10 for human RBC to geometric mean of peptide MIC for Escherichia coli O157:H7 CICC 21530; type: toxicity; conditions: human red blood cells (RBC), pooled result: one value given for 11 cell lines, strains, targets or settings, read-out: TI
Procedure, shortened: (§3)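 Therapeutic index = MHC (peptide concentration giving 10% hemolysis of human RBCs, 1 h, 37 °C, A540) divided by geometric mean of MICs from broth microdilution (10^5 CFU/mL in MHB, 37 °C, 18-24 h, OD492).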

[5] = Therapeutic index, ratio of MHC10 for human RBC to geometric mean of peptide MIC for Staphylococcus aureus ATCC 29213; type: toxicity; conditions: human red blood cells (RBC), pooled result: one value given for 9 cell lines, strains, targets or settings, read-out: TI; procedure, shortened: as §3
RAW264.7 = experiment: Cytotoxicity against mouse RAW264.7 cells assessed as increase in cell viability at 64 uM incubated for 24 hrs by MTT assay relative to control; type: cell-based; conditions: raw264.7, 24 h
Procedure, shortened: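 RAW264.7 macrophages were grown in DMEM with 10% FBS, 2 mM glutamine and penicillin/streptomycin at 37 °C in 5% CO2. Cells seeded at 1.0-2.0 × 10^4 per well and treated with peptide (final 0.25-64 µM) for 24 h at 37 °C. MTT at 0.5 mg/mL added for 4 h, formazan dissolved in DMSO, read at 570 nm.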

Escherichia coli [6] = experiment: Antibacterial activity against Escherichia coli O157:H7 CICC 21530 assessed as bacterial growth inhibition incubated for 18 to 24 hrs in presence of 4.5 mM KCl by microtiter broth dilution method (reference value: 0.85 to > 71.5 uM); type: functional; conditions: time 18-24 hrs
Escherichia coli [7] = experiment: Antibacterial activity against Escherichia coli O157:H7 CICC 21530 assessed as bacterial growth inhibition incubated for 18 to 24 hrs in presence of 1 mM MgCl2 by microtiter broth dilution method (reference value: 0.85 to > 71.5 uM); type: functional; conditions: time 18-24 hrs
Cell membrane [8] = experiment: Induction of outer membrane permeabilization in Escherichia coli O157:H7 CICC 21530 assessed as increase in fluorescence intensity by NPN-dye based fluorescence assay; type: subcellular; conditions: dose 0.625-7.5 µM
Cell membrane [9] = experiment: Induction of cell membrane depolarization in Escherichia coli O157:H7 CICC 21530 assessed as increase in fluorescence intensity at 0.5 to 2 times MIC preincubated for 90 mins followed by KCl addition and measured after 15 to 30 mins by DiSC3-5 staining based fluorescence spectroscopic technique; type: subcellular; conditions: time 105-120 min
HepG2 = experiment: Cytotoxicity against human HepG2 cells assessed as reduction in cell viability incubated for 24 hrs by MTT assay; type: functional, cell-based
Procedure, shortened: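 HepG2 survival measured by MTT assay over a peptide range of 0.25-64 µM.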

Staphylococcus aureus [10] = experiment: Antibacterial activity against Staphylococcus aureus ATCC 29213 assessed as bacterial growth inhibition incubated for 18 to 24 hrs in presence of 150 mM NaCl by microtiter broth dilution method (reference value: 0.43 to > 71.5 uM); type: functional; conditions: time 18-24 hrs
Staphylococcus aureus [11] = experiment: Antibacterial activity against Staphylococcus aureus ATCC 29213 assessed as bacterial growth inhibition incubated for 18 to 24 hrs in presence of 4.5 mM KCl by microtiter broth dilution method (reference value: 0.43 to > 71.5 uM); type: functional; conditions: time 18-24 hrs
Staphylococcus aureus [12] = experiment: Antibacterial activity against Staphylococcus aureus ATCC 29213 assessed as bacterial growth inhibition incubated for 18 to 24 hrs in presence of 1 mM MgCl2 by microtiter broth dilution method (reference value: 0.43 to > 71.5 uM); type: functional; conditions: time 18-24 hrs
Escherichia coli [13] = experiment: Bactericidal activity against Escherichia coli O157:H7 CICC 21530 assessed as bacterial killing at 1 times MIC by time kill assay; type: functional, organism-based; conditions: time 1085.0 min, TDE = time-dependent effect

| Substance | MIC (Escherichia coli [1]) [µM] | MIC (Salmonella paratyphi) [µM] | MIC (Shigella flexneri) [µM] | MIC (Salmonella enterica) [µM] | MIC (Salmonella typhimurium) [µM] | MIC (Salmonella enteritidis) [µM] | MIC (Staphylococcus aureus [2]) [µM] | MIC (Staphylococcus aureus [3]) [µM] | MIC (Listeria monocytogenes) [µM] | MIC (Bacillus pumilus) [µM] | MIC (Pseudomonas fluorescens) [µM] | MIC (Candida albicans) [µM] | MHC10 (Erythrocyte) [µM] | selectivity ratio [4] | selectivity ratio [5] | Activity (RAW264.7) [%] | MIC (Escherichia coli [6]) [µM] | MIC (Escherichia coli [7]) [µM] | Activity (Cell membrane [8]) | Activity (Cell membrane [9]) | also measured |
| --- | --- | --- | --- | --- | --- | --- | --- | --- | --- | --- | --- | --- | --- | --- | --- | --- | --- | --- | --- | --- | --- |
| H-WLRAFRRLVRRLARLLRR-NH2 | 3.32 | 6.65 | 1.66 | 13.3 | > 53.2 | > 53.2 | 6.65 | 1.66 | 3.32 | 26.6 | 53.2 | 26.6 | 53.18 | 4.83 | 5.88 | 48.25 | 1.66 | > 53.2 | Dose-dependent effect | Active | Activity (HepG2): Dose-dependent effect; MIC (Staphylococcus aureus [10]): 26.6 µM; MIC (Staphylococcus aureus [11]): 1.66 µM; MIC (Staphylococcus aureus [12]): 0.83 µM; Activity (Escherichia coli [13]): Tde |
| H-WGRAFSAGVHRLANGGNG-NH2 | > 70.1 | > 70.1 | > 70.1 | > 70.1 | > 70.1 | > 70.1 | > 70.1 | 70.1 | > 70.1 | > 70.1 | > 70.1 | > 70.1 | > 70.09 | 1 | 1.08 | 77.58 | > 70.1 | > 70.1 | Dose-dependent effect | Active | Activity (HepG2): Dose-dependent effect; MIC (Staphylococcus aureus [10]): > 70.1 µM; MIC (Staphylococcus aureus [11]): > 70.1 µM; MIC (Staphylococcus aureus [12]): > 70.1 µM; Activity (Escherichia coli [13]): Tde |
| H-WGRAFSRGVRRLARGGRG-NH2 | 7.94 | 15.9 | 15.9 | 15.9 | > 63.5 | > 63.5 | 31.8 | 15.9 | 15.9 | > 63.5 | > 63.5 | > 63.5 | > 63.54 | 4.26 | 2.16 | 85.48 | 3.97 | 7.94 | Dose-dependent effect | Active | Activity (HepG2): Dose-dependent effect; MIC (Staphylococcus aureus [10]): > 63.5 µM; MIC (Staphylococcus aureus [11]): > 63.5 µM; MIC (Staphylococcus aureus [12]): > 63.5 µM; Activity (Escherichia coli [13]): Tde |
| H-WLRAFRRLVRRLARGLRR-NH2 | 0.85 | 0.43 | 0.43 | 1.7 | 6.81 | 6.81 | 0.43 | 0.43 | 0.21 | 0.85 | 0.43 | 3.4 | 27.22 | 20.5 | 59.1 | 40.73 | 0.85 | 0.85 | Dose-dependent effect | Active | Activity (HepG2): Dose-dependent effect; IC50 (HepG2; HepG2, 24 h): 32 µM; MIC (Staphylococcus aureus [10]): 1.7 µM; MIC (Staphylococcus aureus [11]): 0.21 µM; MIC (Staphylococcus aureus [12]): 0.21 µM; Activity (Escherichia coli [13]): Tde |
